The values below come from ChEMBL document CHEMBL1147884, “Further studies on the effect of lysine at the C-terminus of the Dmt-Tic opioid pharmacophore” (Bioorg Med Chem, 2007).

Each structure is given as a SMILES string. Starred links: 1 amine or outer side, 2 acyl side, 3 side chain; linkers in the order of their positions; H or OH if unused. Non-standard residues stand in square brackets, D forms with d. Residues, ends and D or L forms follow the SMILES beside them. *: point of attachment. Dmt = Cc1cc(O)cc(C)c1C[C@H](N)C(=O)O; εLys = N[C@@H](CCCCN[*:1])C(=O)[*:2]; Tic = O=C(O)[C@@H]1Cc2ccccc2CN1; NHBn = c1ccc(CN*)cc1; NHPh = c1ccc(N*)cc1

In general, Ki refers to the equilibrium dissociation constant of an inhibitor or competing ligand from its target. Broadly, the IC50 is the concentration that inhibits the measured activity by half.

The target in experiment [1] is Mu-type opioid receptor (Rattus norvegicus, UniProt P33535). The experiment can be described thus: Displacement of [3H]DAMGO 2 from mu opioid receptor in Sprague-Dawley rat brain P2 synaptosomal membrane. In outline: (§1)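 Competition binding at equilibrium, 2.5 h at 23 °C, on rat brain P2 synaptosomes preincubated to remove endogenous opioids, stored at -80 °C in buffered 20% glycerol. Five to eight peptide doses, duplicate assays, 3-5 independent preparations. Filtration on polyethylenimine-soaked (0.1%) glass fibre filters, three washes in ice-cold buffered BSA; Ki by Cheng-Prusoff, mean ± SE.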

Experiment [2] deals with Delta-type opioid receptor (Rattus norvegicus, UniProt P33533). The experiment can be described thus: Displacement of [3H]deltorphin 2 from delta opioid receptor in Sprague-Dawley rat brain P2 synaptosomal membrane. The method in brief: as §1
Background: In a radioligand displacement assay an active substance lowers the binding of a labelled ligand.

For experiment [3], the target named is T1, Opioid receptors; mu & delta (Rattus norvegicus) (UniProt P33533+P33535). Description: Selectivity ratio of Ki for mu opioid receptor to Ki for delta opioid receptor. The format is protein assay.
Experiment [4] concerns the target Delta-type opioid receptor (Mus musculus, UniProt P32300). Description: Antagonist activity at delta opioid receptor in mouse vas deferens assessed as inhibition of electrically-stimulated contraction. Particulars: read-out: pA2 (converted). The format is functional, tissue-based. In outline:
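Single mouse vas deferens in organ bath, balanced salt physiological buffer pH 7.5, electrically stimulated. Antagonism measured against δ-agonist deltorphin II; pA2 derived by Schild plot (method of Kosterlitz and Watt).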

Experiment [5] concerns the target Mu-type opioid receptor (Cavia porcellus, UniProt P97266). The experiment can be described thus: Agonist activity at mu opioid receptor in Hartley guinea pig ileum assessed as inhibition of electrically-stimulated contraction. It is filed as functional, tissue-based. In outline:
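Myenteric plexus-longitudinal muscle strips (2-3 cm) from small intestine of male Hartley guinea pigs in organ bath, physiological buffer pH 7.5. Inhibition of electrically evoked contraction; IC50 (nM) from dose-response curves, mean ± SE of five or six separate tissue assays; endomorphin-2 as internal standard.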

The target of experiment [6] is T1, Opioid receptors; mu & delta (Rattus norvegicus). The experiment can be described thus: Selectivity ratio of Ki for rat delta opioid receptor to Ki for rat mu opioid receptor. It is filed as protein assay.

Sequence of Mu-type opioid receptor (Cavia porcellus, UniProt P97266) (P97266 whole entry): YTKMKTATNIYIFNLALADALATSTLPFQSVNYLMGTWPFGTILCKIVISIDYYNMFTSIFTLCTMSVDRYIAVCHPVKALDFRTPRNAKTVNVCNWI
Sequence of Delta-type opioid receptor (Mus musculus, UniProt P32300) (P32300 whole entry): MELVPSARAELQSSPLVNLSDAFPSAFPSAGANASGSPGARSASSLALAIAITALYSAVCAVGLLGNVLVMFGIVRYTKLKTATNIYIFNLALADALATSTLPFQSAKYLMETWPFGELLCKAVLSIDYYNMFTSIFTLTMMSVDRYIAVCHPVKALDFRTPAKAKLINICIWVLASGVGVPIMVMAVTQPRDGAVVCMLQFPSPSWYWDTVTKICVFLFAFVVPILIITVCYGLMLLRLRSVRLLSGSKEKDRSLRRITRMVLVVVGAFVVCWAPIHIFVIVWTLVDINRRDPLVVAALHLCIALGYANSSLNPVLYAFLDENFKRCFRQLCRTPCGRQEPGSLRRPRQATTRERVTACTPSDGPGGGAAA
Sequence of Mu-type opioid receptor (Rattus norvegicus, UniProt P33535) (P33535 whole entry): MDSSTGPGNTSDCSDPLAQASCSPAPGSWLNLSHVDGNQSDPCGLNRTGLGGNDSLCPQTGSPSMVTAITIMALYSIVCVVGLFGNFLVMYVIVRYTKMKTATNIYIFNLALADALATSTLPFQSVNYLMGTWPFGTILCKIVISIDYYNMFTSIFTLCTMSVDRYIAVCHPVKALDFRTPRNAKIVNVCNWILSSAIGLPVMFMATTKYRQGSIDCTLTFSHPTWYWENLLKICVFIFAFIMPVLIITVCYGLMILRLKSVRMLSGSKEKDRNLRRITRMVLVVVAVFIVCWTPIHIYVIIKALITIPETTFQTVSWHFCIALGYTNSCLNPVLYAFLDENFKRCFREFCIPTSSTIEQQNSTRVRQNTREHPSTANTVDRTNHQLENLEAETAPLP
Sequence of Delta-type opioid receptor (Rattus norvegicus, UniProt P33533) (P33533 whole entry): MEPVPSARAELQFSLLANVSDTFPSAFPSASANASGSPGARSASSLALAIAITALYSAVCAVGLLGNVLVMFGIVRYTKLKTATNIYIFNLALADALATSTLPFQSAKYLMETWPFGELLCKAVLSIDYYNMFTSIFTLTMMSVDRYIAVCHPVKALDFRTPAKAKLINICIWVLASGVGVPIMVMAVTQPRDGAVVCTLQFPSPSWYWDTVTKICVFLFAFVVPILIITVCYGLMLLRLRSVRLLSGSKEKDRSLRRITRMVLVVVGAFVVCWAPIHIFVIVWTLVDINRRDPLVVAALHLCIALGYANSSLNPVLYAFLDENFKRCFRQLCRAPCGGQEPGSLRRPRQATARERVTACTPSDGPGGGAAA
T1 sequence (P33533 whole entry, looked up): as the sequence (P33533 whole entry) above
T1 sequence (P33535 whole entry, looked up): as the sequence (P33535 whole entry) above

Take `CC(=O)N[C@@H](CCCCNC(=O)[C@@H]1Cc2ccccc2CN1C(=O)[C@@H](N)Cc1c(C)cc(O)cc1C)c1nc2ccccc2[nH]1`: the Ki in experiment [1] amounted to 0.99 nM; in experiment [2], 0.21 nM. Also, the Ratio Ki in experiment [3] turned out to be 4.7. For the same molecule, in experiment [4], the Kb is 7.59 nM. Also, the IC50 in experiment [5] turned out to be 610 nM.
With `Cc1cc(O)cc(C)c1C[C@H](N)C(=O)N1Cc2ccccc2C[C@H]1C(=O)NCCCC[C@H](NC(=O)OCc1ccccc1)C(=O)NCc1ccccc1`, the Ki stood at 3.15 nM in experiment [1] and 0.53 nM in experiment [2]. In addition, in experiment [3], the Ratio Ki was found to be 5.9. Also, the Kb in experiment [4] was 5.37 nM. Further, the IC50 in experiment [5] is 1450 nM.
The corresponding values for `Cc1cc(O)cc(C)c1C[C@H](N)C(=O)N1Cc2ccccc2C[C@H]1C(=O)NCCCC[C@H](NC(=O)OCc1ccccc1)c1nc2ccccc2[nH]1` are 2.78 nM, 0.86 nM, 3.2, 15.1 nM and 618 nM.
The corresponding values for `Cc1cc(O)cc(C)c1C[C@H](N)C(=O)N1Cc2ccccc2C[C@H]1C(=O)NCCCC[C@H](NC(=O)OCc1ccccc1)C(=O)Nc1ccccc1` are 2.67 nM, 0.47 nM, 5.7, 5.89 nM and 711 nM.
As to `Cc1cc(O)cc(C)c1C[C@H](N)C(=O)N1Cc2ccccc2C[C@H]1C(=O)NCCCC[C@H](N)C(=O)Nc1ccccc1` (H-[Dmt]-[Tic]-[εLys]-NHPh), the figures for the Ki in experiment [1] and in experiment [2] were 0.89 nM and 2.02 nM, respectively. The Kb in experiment [4] was 12 nM. For the same molecule, the IC50 in experiment [5] turned out to be 515 nM. In addition, in experiment [6], the Ratio Ki turned out to be 2.3.
Regarding `Cc1cc(O)cc(C)c1C[C@H](N)C(=O)N1Cc2ccccc2C[C@H]1C(=O)NCCCC[C@H](N)c1nc2ccccc2[nH]1`, the Ki came to 1.02 nM in experiment [1] and 2.64 nM in experiment [2]. Besides, the Kb in experiment [4] is 8.13 nM. Moreover, the IC50 in experiment [5] amounted to 434 nM. The Ratio Ki in experiment [6] was 2.6.
For `CC(=O)N[C@@H](CCCCNC(=O)[C@@H]1Cc2ccccc2CN1C(=O)[C@@H](N)Cc1c(C)cc(O)cc1C)C(=O)NCc1ccccc1`, the Ki in experiment [1] came to 3.43 nM; in experiment [2], 0.21 nM. The Ratio Ki in experiment [3] came out at 16.3. Besides, the Kb in experiment [4] was 8.51 nM. The IC50 in experiment [5] was 1990 nM.
For `Cc1cc(O)cc(C)c1C[C@H](N)C(=O)N1Cc2ccccc2C[C@H]1C(=O)NCCCC[C@H](N)C(=O)NCc1ccccc1` (H-[Dmt]-[Tic]-[εLys]-NHBn), the Ki came to 0.6 nM in experiment [1] and 1 nM in experiment [2]. In experiment [4], the Kb was 15.5 nM. Further, in experiment [5], the IC50 is 553 nM. For the same molecule, in experiment [6], the Ratio Ki worked out at 1.7.
As to `CC(=O)N[C@@H](CCCCNC(=O)[C@@H]1Cc2ccccc2CN1C(=O)[C@@H](N)Cc1c(C)cc(O)cc1C)C(=O)Nc1ccccc1`, the values for the Ki in experiment [1] and in experiment [2] were 2.57 nM and 0.22 nM, respectively. In addition, the Ratio Ki in experiment [3] came out at 11.7. Moreover, the Kb in experiment [4] is 6.61 nM. In experiment [5], the IC50 came out at 486 nM.
